# Test results from ChEMBL document CHEMBL1141653, “New bis(2-aminoimidazoline) and bisguanidine DNA minor groove binders with potent in vivo antitrypanosomal and antiplasmodial activity” (J Med Chem, 2008).
# Columns and labels:
# [1] = tested on: Trypanosoma brucei rhodesiense; assay: Antitrypanosomal activity against Trypanosoma brucei rhodesiense STIB900; type: functional, organism-based
# How it was run: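 Bloodstream forms (10⁴ per well) in MEM with 15% heat-inactivated horse serum, 25 mM HEPES, 2-mercaptoethanol, hypoxanthine. 3-fold serial dilutions from 90 to 0.123 µg/mL, in duplicate. Incubation 72 h at 37 °C, 5% CO₂. Resazurin then added for 2–4 h more. Fluorescence read at ex 536 / em 588 nm.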
# Plasmodium falciparum = assay: Antiplasmodial activity against Plasmodium falciparum K1 in [3H]hypoxanthine incorporation assay; type: functional, organism-based; settings: K1, 72 h
# How it was run: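 K1 erythrocytic stages in RPMI 1640 without hypoxanthine with AlbuMax, human A⁺ red cells at 2.5% hematocrit, 0.3% parasitemia. Compounds taken from 10 mg/mL DMSO stock, tested as serial doubling dilutions at 37 °C in 4% CO₂/3% O₂/93% N₂. After 48 h, ³H-hypoxanthine (0.5 µCi) added for 24 h more; incorporation by scintillation counting. IC₅₀ from sigmoidal curves.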
# L6 = assay: Cytotoxicity against rat L6 cells; type: cell-based
# Ferriprotoporphyrin IX = assay: Inhibition of ferriprotoporphyrin 9 biomineralization at 1 mg/ml; type: functional
# How it was run: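 β-Hematin formation: hemin chloride (0.5 mg/mL in DMSO) with 0.5 M sodium acetate pH 4.4 and drug dilutions, 37 °C for 18–24 h. Pellet washed with DMSO, dissolved in 0.1 N NaOH, A405 read. Percent inhibition relative to solvent control. IC₅₀ derived, or percent inhibition at 1 mg/mL (highest concentration) given when no IC₅₀.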
# [2] = Selectivity index, ratio of IC50 for rat L6 cells to IC50 for Plasmodium falciparum K1; type: functional
# How it was run: (§1)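 Ratio of the IC₅₀ on L-6 rat skeletal myoblasts to the parasite IC₅₀. Cytotoxicity measured in RPMI 1640 with L-glutamine and 10% FBS, serial dilutions 90 to 0.123 µg/mL, duplicate. After 72 h, Alamar blue (resazurin) added for 2 h. Fluorescence read at ex 536 / em 588 nm.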
# [3] = Selectivity index, ratio of IC50 for rat L6 cells to IC50 for Trypanosoma brucei rhodesiense STIB900; type: functional; how it was run: as §1
# [4] = Binding affinity for DNA assessed as thermal melting temperature
# How it was run: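 Thermal melting of poly(dA)·poly(dT): DNA at 40 µM base with compound at 12 µM (ratio 0.3) in MES 0.01 M / EDTA 0.001 M buffer, pH 6.25. A260 followed from 20 to 95 °C at 0.5 °C/min. Value is ΔTm.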
IC50 [1] [µM],IC50 (Plasmodium falciparum) [µM],ΔTm [4] [°C],SMILES,IC50 (L6) [µM],inhibition (Ferriprotoporphyrin IX) [%],Ratio IC50 [2],Ratio IC50 [3]
5.9,1.3,–,CSc1ccc(NC(=N)N)cc1,240,–,–,–
0.102,0.035,20.1,N=C(N)Nc1ccc(Sc2ccc(NC(=N)N)cc2)cc1,2.66,0,76,26
48.6,7.9,–,N=C(N)Nc1ccc(N2CCCCC2)cc1,232,–,–,–
–,–,32.3,N=C(N)c1ccc(OCCCCCOc2ccc(C(=N)N)cc2)cc1,–,–,–,–
42.9,> 15,–,O=C(Nc1ccccc1)c1ccc(NC2=NCCN2)cc1,> 284,–,–,–
1.9,1.2,–,c1ccc(Sc2ccc(NC3=NCCN3)cc2)cc1,28.5,–,–,–
18.8,7.9,–,N=C(N)Nc1ccc(Oc2ccccc2)cc1,59.9,–,–,–
0.022,0.018,29.6,N=C(N)Nc1ccc(Nc2ccc(NC(=N)N)cc2)cc1,0.65,0,36,30
50.4,12,–,c1cc(N2CCCCC2)ccc1NC1=NCCN1,> 283,–,–,–
237,14.8,–,COc1ccc(NC(=N)N)cc1OC,> 388,–,–,–
15.9,3.8,–,N=C(N)Nc1ccc(Cc2ccccc2)cc1,43.9,–,–,–
32.9,4.1,–,N=C(N)Nc1ccc(NC(=O)Nc2ccccc2)cc1,> 234,–,–,–
0.196,0.046,22.1,N=C(N)Nc1ccc(Oc2ccc(NC(=N)N)cc2)cc1,1.64,0,36,8
1.2,0.549,–,c1ccc(Nc2ccc(NC3=NCCN3)cc2)cc1,90.7,–,–,–
122,10.4,–,N=C(N)Nc1ccc(NC(=O)c2ccccc2)cc1,> 309,–,–,–
2.4,5.7,–,CCN(CC)c1ccc(NC(=N)N)cc1,78.1,–,–,–
311,> 26,–,N=C(N)Nc1ccc(N)cc1,132,–,–,–
1.3,8.7,–,N=C(N)Nc1ccc(NC(=S)Nc2ccccc2)cc1,> 225,–,–,–
0.99,0.95,–,N=C(N)Nc1ccc2c(c1)CCC2,73.7,–,–,–
164,> 27,–,Cc1ccc(NC(=N)N)cc1,> 484,–,–,–
94.7,> 15,–,O=C(Nc1ccc(NC2=NCCN2)cc1)c1ccccc1,> 284,–,–,–

IC50 [1] [µM],IC50 (Plasmodium falciparum) [µM],ΔTm [4] [°C],SMILES,IC50 (L6) [µM],inhibition (Ferriprotoporphyrin IX) [%],Ratio IC50 [2],Ratio IC50 [3]
155,> 23,–,CC(=O)c1ccc(NC(=N)N)cc1,> 421,–,–,–
45.7,9,–,CCc1ccc(NC(=N)N)cc1,310,–,–,–
39.9,12.2,–,Cc1ccc(NC(=N)N)cc1C,190,–,–,–
146,> 23,–,N=C(N)Nc1ccc2c(c1)OCO2,> 417,–,–,–
2.6,3.1,–,S=C(Nc1ccccc1)Nc1ccc(NC2=NCCN2)cc1,91.1,–,–,–
4.3,0.444,12.8,N=C(N)Nc1ccc(S(=O)(=O)c2ccc(NC(=N)N)cc2)cc1,> 222,–,>500,>51
0.47,0.077,–,CC(C)(C)OC(=O)/N=C(/NC(=O)OC(C)(C)C)Nc1ccc(Nc2ccc(N/C(=N\C(=O)OC(C)(C)C)NC(=O)OC(C)(C)C)cc2)cc1,3.7,45,48,–
0.024,0.0023,–,N=C(N)Nc1ccc2c(c1)Cc1cc(NC(=N)N)ccc1-2,4.7,–,2043,196
4.9,1.7,–,c1ccc(Cc2ccc(NC3=NCCN3)cc2)cc1,73,–,–,–
5,5.7,–,c1ccc(Oc2ccc(NC3=NCCN3)cc2)cc1,167,–,–,–
2.6,0.055,–,CC(C)(C)OC(=O)N1CCN(C(=O)OC(C)(C)C)C1=Nc1ccc(S(=O)(=O)c2ccc(N=C3N(C(=O)OC(C)(C)C)CCN3C(=O)OC(C)(C)C)cc2)cc1,56.4,27,1025,–
0.316,0.036,5.3,CCOC(CNC(=N)Nc1ccc(Cc2ccc(NC(=N)NCC(OCC)OCC)cc2)cc1)OCC,> 175,–,>4861,>553
32.4,5.6,12.1,O=S(=O)(c1ccc(NC2=NCCN2)cc1)c1ccc(NC2=NCCN2)cc1,> 196,–,>35,>6
14.4,> 18,–,N=C(N)Nc1ccc(C(=O)c2ccccc2)cc1,118,–,–,–
87.4,13.3,–,N=C(N)Nc1ccc(C(=O)Nc2ccccc2)cc1,> 309,–,–,–
20.1,> 19,–,CN(C)c1ccc(NC(=N)N)cc1,> 358,–,–,–
4.8,1.6,–,N=C(N)Nc1ccc(Nc2ccccc2)cc1,49.5,–,–,–
9.4,5.2,–,O=C(c1ccccc1)c1ccc(NC2=NCCN2)cc1,226,–,–,–
0.206,0.068,27.6,N=C(N)Nc1ccc(C(=O)c2ccc(NC(=N)N)cc2)cc1,2.7,–,40,13
150,9,–,N=C(N)Nc1ccc2c(c1)OCCO2,> 391,–,–,–
45.4,3.4,–,O=C(Nc1ccccc1)Nc1ccc(NC2=NCCN2)cc1,> 219,–,–,–

SMILES,IC50 [1] [µM],IC50 (Plasmodium falciparum) [µM],ΔTm [4] [°C],IC50 (L6) [µM],inhibition (Ferriprotoporphyrin IX) [%],Ratio IC50 [2],Ratio IC50 [3]
Cc1ccc(NC2=NCCN2)cc1,262,> 23,–,> 425,–,–,–
COc1ccc(NC2=NCCN2)cc1OC,84.2,14.8,–,> 349,–,–,–
c1cc2c(cc1NC1=NCCN1)CCC2,9.2,5.3,–,> 378,–,–,–
c1cc2c(cc1NC1=NCCN1)OCCO2,68.4,> 19,–,> 351,–,–,–
CC(=O)c1ccc(NC2=NCCN2)cc1,54.6,5.7,–,> 375,–,–,–
Nc1ccc(NC2=NCCN2)cc1,–,15,–,> 423,–,–,–
Cc1ccc(NC2=NCCN2)cc1C,49.8,17.1,–,> 398,–,–,–
Nc1nc(N)nc(Nc2ccc([As]3SCC(CO)S3)cc2)n1 (stereo not given) [MELARSOPROL],–,5.5,–,–,–,–,–
c1ccc(NC2=NCCN2)cc1,182,> 25,–,> 455,–,–,–
c1cc2c(cc1NC1=NCCN1)OCO2,93.5,> 20,–,> 372,–,–,–
CCN(CC)c1ccc(NC2=NCCN2)cc1,40.1,15,–,> 444,–,–,–
CSc1ccc(NC2=NCCN2)cc1,7.3,1.7,–,174,–,–,–
CN(C)c1ccc(NC2=NCCN2)cc1,46.6,> 18,–,> 324,–,–,–
